# Experimental data published in ChEMBL document CHEMBL1156747, “N3-arylmalonamides: a new series of thieno[3,2-b]pyridine based inhibitors of c-Met and VEGFR2 tyrosine kinases” (Bioorg Med Chem Lett, 2009).
# Activity calls are given as the source filed them. The rule behind the calls is not given here.
# Key:
# [1] = molecular target: T1, Vascular endothelial growth factor receptor 2 (Homo sapiens, UniProt P35968); assay: Inhibition of GST-fused recombinant VEGFR2 expressed in baculovirus infected Sf9 cells after 30 mins by DELFIA assay
# T1 sequence (P35968 whole entry, the tested form may be a part): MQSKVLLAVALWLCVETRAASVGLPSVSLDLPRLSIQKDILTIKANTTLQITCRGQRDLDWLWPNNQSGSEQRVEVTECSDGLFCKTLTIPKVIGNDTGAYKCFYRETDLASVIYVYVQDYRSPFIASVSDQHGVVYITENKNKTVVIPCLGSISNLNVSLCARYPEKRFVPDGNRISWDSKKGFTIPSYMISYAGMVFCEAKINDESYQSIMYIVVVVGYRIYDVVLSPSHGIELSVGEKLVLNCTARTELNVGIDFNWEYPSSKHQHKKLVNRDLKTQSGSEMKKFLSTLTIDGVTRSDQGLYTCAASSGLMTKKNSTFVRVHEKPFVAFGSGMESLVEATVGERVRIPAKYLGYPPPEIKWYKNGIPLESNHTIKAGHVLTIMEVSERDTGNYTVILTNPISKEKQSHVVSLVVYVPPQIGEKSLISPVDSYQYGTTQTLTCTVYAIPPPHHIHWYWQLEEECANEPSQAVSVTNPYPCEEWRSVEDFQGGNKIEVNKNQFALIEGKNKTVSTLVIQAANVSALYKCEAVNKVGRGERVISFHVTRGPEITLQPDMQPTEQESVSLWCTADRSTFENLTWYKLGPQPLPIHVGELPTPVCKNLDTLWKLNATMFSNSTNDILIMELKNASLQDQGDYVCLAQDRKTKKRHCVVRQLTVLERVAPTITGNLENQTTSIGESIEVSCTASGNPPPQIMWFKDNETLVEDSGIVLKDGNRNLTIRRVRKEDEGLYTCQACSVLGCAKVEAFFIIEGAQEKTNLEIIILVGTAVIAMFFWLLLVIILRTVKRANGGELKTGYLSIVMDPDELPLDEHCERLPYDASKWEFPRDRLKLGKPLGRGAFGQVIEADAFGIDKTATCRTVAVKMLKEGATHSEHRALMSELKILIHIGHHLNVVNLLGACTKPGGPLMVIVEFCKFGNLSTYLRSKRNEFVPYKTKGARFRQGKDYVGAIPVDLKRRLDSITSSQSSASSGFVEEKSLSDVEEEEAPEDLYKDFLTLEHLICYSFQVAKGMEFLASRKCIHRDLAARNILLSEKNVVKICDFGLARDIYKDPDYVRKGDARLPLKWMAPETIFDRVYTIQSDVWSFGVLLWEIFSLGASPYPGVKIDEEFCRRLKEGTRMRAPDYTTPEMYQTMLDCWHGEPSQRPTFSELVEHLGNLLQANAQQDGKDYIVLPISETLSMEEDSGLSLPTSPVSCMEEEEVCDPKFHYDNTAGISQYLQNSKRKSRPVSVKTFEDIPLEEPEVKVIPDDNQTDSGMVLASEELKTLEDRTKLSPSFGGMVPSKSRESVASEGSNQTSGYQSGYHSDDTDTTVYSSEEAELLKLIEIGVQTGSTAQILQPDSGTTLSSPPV
# [2] = molecular target: T2, Hepatocyte growth factor receptor (Homo sapiens, UniProt P08581); assay: Inhibition of GST-fused recombinant C-met expressed in baculovirus infected high five cells after 30 mins by DELFIA assay
# Procedure, shortened: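 GST-fused catalytic domains from baculovirus-infected cells, High Five for c-Met (MOI 1) and Sf9 for VEGFR2 (MOI 0.1). DELFIA on immobilized poly(Glu4,Tyr). Enzyme 25 nM (c-Met) or 5 nM (VEGFR2), pre-incubated 4 min on ice with inhibitor and Mg-ATP. Reaction at 30 °C, 30 min (c-Met) or 10 min (VEGFR2), stopped with EDTA. Europium anti-phosphotyrosine read by time-resolved fluorescence. Seven concentrations in triplicate; IC50 from four-parameter fit.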
# Target sequence in this assay (P08581 whole entry, the tested form may be a part): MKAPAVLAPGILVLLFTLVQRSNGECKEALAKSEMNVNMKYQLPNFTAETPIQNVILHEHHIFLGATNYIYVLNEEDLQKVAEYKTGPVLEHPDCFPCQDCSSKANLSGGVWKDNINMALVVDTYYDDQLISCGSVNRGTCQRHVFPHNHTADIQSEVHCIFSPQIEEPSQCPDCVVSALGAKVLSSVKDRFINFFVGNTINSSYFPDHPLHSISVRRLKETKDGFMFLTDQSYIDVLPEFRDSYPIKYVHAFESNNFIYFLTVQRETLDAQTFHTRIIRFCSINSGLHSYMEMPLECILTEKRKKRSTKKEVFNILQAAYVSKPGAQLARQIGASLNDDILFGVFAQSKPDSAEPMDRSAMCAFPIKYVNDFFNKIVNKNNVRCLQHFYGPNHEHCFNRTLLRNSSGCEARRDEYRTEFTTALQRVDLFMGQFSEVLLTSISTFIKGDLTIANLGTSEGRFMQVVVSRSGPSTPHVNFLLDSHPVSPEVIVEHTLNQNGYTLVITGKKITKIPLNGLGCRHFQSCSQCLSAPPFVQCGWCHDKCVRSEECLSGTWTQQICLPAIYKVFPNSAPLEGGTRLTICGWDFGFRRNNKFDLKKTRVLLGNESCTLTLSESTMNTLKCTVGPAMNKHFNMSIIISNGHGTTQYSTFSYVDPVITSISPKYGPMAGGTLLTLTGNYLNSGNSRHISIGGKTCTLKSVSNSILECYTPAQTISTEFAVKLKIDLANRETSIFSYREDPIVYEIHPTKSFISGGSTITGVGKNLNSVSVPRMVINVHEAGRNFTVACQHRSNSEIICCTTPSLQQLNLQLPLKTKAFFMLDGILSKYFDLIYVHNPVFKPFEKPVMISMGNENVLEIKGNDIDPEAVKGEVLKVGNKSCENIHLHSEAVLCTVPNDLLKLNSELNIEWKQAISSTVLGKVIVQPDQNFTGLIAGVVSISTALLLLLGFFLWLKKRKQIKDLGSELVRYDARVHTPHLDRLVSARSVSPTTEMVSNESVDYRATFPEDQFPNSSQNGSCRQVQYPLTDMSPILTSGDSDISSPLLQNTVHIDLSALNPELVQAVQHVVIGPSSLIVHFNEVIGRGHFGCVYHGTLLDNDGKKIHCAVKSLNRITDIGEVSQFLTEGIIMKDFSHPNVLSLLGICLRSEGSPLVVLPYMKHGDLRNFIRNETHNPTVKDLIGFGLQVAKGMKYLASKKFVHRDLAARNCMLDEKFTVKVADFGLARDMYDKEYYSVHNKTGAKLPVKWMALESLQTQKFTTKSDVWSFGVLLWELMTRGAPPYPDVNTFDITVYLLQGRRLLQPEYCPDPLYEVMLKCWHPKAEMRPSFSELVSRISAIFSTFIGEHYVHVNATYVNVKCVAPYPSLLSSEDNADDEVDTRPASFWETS
# [3] = molecular target: T2, Hepatocyte growth factor receptor; assay: Inhibition of TPR-met autophosphorylation expressed in HEK293T cells after 150 mins by ELISA; assay type: cell-based; conditions: hek-293t
# Procedure, shortened: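 293T clone stably expressing activated TPR-Met under a CMV promoter, exposed to compound dilutions for 150 min. Autophosphorylation measured in lysates by ELISA with anti-phosphotyrosine (4G10), HRP reporter antibody and chemiluminescent read-out. IC50 from 4-parameter fit of triplicate means.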
# Target sequence in this assay (P08581 25-1390 limits assumed): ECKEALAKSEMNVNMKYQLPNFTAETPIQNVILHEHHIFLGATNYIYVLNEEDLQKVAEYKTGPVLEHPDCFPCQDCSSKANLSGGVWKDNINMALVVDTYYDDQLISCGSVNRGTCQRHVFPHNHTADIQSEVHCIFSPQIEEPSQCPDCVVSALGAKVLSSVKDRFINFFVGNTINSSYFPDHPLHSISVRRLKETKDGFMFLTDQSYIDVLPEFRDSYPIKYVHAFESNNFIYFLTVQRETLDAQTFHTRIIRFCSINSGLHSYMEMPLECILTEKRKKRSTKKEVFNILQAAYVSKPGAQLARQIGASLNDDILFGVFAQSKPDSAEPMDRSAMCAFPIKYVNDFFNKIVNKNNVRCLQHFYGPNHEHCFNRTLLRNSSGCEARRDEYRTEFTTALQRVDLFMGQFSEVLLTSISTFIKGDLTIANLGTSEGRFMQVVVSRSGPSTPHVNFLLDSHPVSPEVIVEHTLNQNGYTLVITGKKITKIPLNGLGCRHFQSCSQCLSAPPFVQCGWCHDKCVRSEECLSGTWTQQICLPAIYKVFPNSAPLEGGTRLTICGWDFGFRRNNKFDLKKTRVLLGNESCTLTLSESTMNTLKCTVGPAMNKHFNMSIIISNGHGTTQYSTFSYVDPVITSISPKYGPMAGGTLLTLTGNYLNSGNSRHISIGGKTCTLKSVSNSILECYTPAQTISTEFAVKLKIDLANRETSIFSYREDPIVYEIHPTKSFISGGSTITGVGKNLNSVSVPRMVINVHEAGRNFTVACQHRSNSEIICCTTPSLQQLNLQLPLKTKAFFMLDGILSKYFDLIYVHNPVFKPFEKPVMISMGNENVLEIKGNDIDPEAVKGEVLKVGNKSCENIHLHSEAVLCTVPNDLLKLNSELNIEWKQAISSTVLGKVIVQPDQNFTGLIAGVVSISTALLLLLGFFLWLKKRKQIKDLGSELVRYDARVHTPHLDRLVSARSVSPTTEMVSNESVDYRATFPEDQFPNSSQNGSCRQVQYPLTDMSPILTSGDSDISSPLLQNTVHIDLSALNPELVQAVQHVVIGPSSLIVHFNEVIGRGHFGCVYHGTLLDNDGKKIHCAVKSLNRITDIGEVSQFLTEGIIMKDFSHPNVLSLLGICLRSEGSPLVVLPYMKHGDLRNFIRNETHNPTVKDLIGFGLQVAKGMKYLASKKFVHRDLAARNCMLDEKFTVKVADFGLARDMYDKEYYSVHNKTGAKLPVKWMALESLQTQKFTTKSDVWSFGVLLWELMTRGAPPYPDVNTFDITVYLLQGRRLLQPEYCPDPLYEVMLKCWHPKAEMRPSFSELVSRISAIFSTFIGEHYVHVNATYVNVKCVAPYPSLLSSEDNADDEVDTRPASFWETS
# [4] = Volume of distribution at steady state in rat at 2.17 to 2.86 mg/kg, iv and 4.28 to 4.98 mg/kg, po; assay type: ADME, organism-based; conditions: in vivo, read-out: Vdss
# Procedure, shortened: (§1)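 Rat pharmacokinetics with intravenous dosing at 2.17–2.86 mg/kg and oral dosing at 4.28–4.98 mg/kg. Oral Cmax and AUC normalised per mg/kg.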
# [5] = Half life in rat at 2.17 to 2.86 mg/kg, iv; assay type: ADME, organism-based; parameters: dose 2.17-2.86 mg/kg, route intravenous; conditions: in vivo
# Procedure, shortened: as §1
# [6] = Oral bioavailability in rat at 4.28 to 4.98 mg/kg; assay type: ADME, organism-based; conditions: in vivo
# Procedure, shortened: as §1
# [7] = test system: Rattus norvegicus; assay: Cmax in rat at 4.28 to 4.98 mg/kg, po; assay type: ADME, organism-based; parameters: dose 4.28-4.98 mg/kg, route oral; conditions: in vivo
# Procedure, shortened: as §1
# [8] = Tmax in rat at 4.28 to 4.98 mg/kg, po; assay type: ADME, organism-based; parameters: dose 4.28-4.98 mg/kg, route oral; conditions: in vivo
# Procedure, shortened: as §1
# [9] = Clearance in rat at 2.17 to 2.86 mg/kg, iv and 4.28 to 4.98 mg/kg, po; assay type: ADME, organism-based; conditions: in vivo
# Procedure, shortened: as §1
# [10] = molecular target: Ephrin type-B receptor 4 (Homo sapiens) (UniProt P54760); assay: Inhibition of EphB4 at 100 nM by radiometric protein kinase assay
# Procedure, shortened: (§2)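 Single-concentration kinase selectivity panel run as radiometric protein kinase assays by an outside screening service; percent inhibition reported.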
# [11] = molecular target: Glycogen synthase kinase-3 beta (Homo sapiens) (UniProt P49841); assay: Inhibition of GSK3-beta at 100 nM by radiometric protein kinase assay
# Procedure, shortened: as §2
# [12] = molecular target: Inhibitor of nuclear factor kappa-B kinase subunit beta (Homo sapiens) (UniProt O14920); assay: Inhibition of IKK-beta at 100 nM by radiometric protein kinase assay
# Procedure, shortened: as §2
# [13] = molecular target: Receptor-type tyrosine-protein kinase FLT3 (Homo sapiens) (UniProt P36888); assay: Inhibition of Flt3 at 100 nM by radiometric protein kinase assay
# Procedure, shortened: as §2
# [14] = molecular target: Cyclin-dependent kinase 2/cyclin E (Homo sapiens) (UniProt P24864+P24941+O96020); assay: Inhibition of CDK2/Cyclin E at 100 nM by radiometric protein kinase assay; assay type: protein-complex assay
# Procedure, shortened: as §2
# [15] = molecular target: RAC-alpha serine/threonine-protein kinase (Homo sapiens) (UniProt P31749); assay: Inhibition of PKBalpha at 100 nM by radiometric protein kinase assay
# Procedure, shortened: as §2
# [16] = molecular target: Aurora kinase A (Homo sapiens) (UniProt O14965); assay: Inhibition of Aurora A at 100 nM by radiometric protein kinase assay
# Procedure, shortened: as §2
# [17] = Antitumor activity against human U87MG cells xenografted model assessed as tumor growth inhibition at 40 mg/kg, po qd after 10 days; assay type: functional, U-87MG ATCC; conditions: U-87 MG, 240 h, read-out: TGI
# [18] = molecular target: Vascular endothelial growth factor receptor 1 (Homo sapiens) (UniProt P17948); assay: Inhibition of VEGFR1 at 100 nM by radiometric protein kinase assay
# Procedure, shortened: as §2
# [19] = molecular target: Epidermal growth factor receptor (Homo sapiens) (UniProt P00533); assay: Inhibition of EGFR at 100 nM by radiometric protein kinase assay
# Procedure, shortened: as §2
# [20] = test system: A549; assay: Inhibition of HGF-induced cell migration in human A549 cells by wound healing assay; assay type: functional, cell-based
# [21] = molecular target: T1, Vascular endothelial growth factor receptor 2; assay: Inhibition of VEGFR2 assessed as inhibition of ERK phosphorylation
# Procedure, shortened: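 Cellular assay: ERK phosphorylation was measured after VEGF stimulation.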
# [22] = molecular target: Mast/stem cell growth factor receptor Kit (Homo sapiens) (UniProt P10721); assay: Inhibition of c-Kit at 100 nM by radiometric protein kinase assay
# Mast/stem cell growth factor receptor Kit (Homo sapiens), sequence (P10721 whole entry): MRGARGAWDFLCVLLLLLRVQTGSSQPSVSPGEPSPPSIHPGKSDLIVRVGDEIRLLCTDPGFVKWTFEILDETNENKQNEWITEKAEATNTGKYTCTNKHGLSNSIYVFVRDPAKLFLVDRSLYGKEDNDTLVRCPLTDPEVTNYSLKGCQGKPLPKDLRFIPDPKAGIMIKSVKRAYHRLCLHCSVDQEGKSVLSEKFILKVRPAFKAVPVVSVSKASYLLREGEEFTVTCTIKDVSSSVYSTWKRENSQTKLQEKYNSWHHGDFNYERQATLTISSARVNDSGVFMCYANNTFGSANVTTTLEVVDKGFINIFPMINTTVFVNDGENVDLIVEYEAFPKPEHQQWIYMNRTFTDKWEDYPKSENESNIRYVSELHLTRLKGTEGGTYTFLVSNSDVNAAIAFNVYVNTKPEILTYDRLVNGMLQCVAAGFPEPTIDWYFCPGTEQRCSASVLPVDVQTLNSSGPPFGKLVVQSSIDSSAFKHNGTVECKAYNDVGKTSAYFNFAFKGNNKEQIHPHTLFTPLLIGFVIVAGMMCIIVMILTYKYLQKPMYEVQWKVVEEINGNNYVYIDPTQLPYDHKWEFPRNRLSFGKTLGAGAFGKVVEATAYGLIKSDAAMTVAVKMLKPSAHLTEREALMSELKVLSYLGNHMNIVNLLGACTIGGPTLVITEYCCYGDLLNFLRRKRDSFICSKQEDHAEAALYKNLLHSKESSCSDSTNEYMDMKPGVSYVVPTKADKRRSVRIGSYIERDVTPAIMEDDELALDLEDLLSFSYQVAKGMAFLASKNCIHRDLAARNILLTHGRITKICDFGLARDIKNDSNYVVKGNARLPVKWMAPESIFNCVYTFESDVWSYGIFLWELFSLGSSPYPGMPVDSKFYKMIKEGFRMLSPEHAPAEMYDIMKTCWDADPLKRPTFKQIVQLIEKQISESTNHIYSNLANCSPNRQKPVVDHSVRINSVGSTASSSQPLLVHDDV
# Procedure, shortened: as §2
# [23] = test system: MKN-45; assay: Antitumor activity against human MKN45 cells xenografted model assessed as tumor growth inhibition at 40 mg/kg, po qd after 12 days; assay type: functional; conditions: MKN-45, 288 h, read-out: TGI
# [24] = test system: DU-145; assay: Inhibition of HGF-induced scattering in human DU145 cells; assay type: functional, cell-based
# [25] = molecular target: Angiopoietin-1 receptor (Homo sapiens) (UniProt Q02763); assay: Inhibition of […] at 100 nM by radiometric protein kinase assay
# Procedure, shortened: as §2
# [26] = test system: HUVEC; assay: Antiangiogenic activity in HUVEC cells assessed as inhibition of VEGF-induced tubule growth; assay type: functional, cell-based; conditions: Homo sapiens
# [27] = test system: HUVEC; assay: Antiproliferative activity against HUVEC cells assessed as inhibition of […] proliferation; assay type: functional, cell-based; conditions: Homo sapiens
# [28] = molecular target: Proto-oncogene tyrosine-protein kinase Src (Homo sapiens) (UniProt P12931); assay: Inhibition of c-SRC at 100 nM by radiometric protein kinase assay
# Procedure, shortened: as §2
# [29] = test system: HUVEC; assay: Antiangiogenic activity in HUVEC cells assessed as inhibition of VEGF-induced tubule growth at 100 nM; assay type: functional, cell-based; conditions: Homo sapiens
# [30] = molecular target: Vascular endothelial growth factor receptor 3 (Homo sapiens) (UniProt P35916); assay: Inhibition of VEGFR3 at 100 nM by radiometric protein kinase assay
# Procedure, shortened: as §2
# [31] = test system: A549; assay: Antitumor activity against human A549 cells xenografted model assessed as tumor growth inhibition at 40 mg/kg, po qd after 14 days; assay type: functional; conditions: A549, 336 h, read-out: TGI
# [32] = molecular target: Platelet-derived growth factor receptor alpha (Homo sapiens) (UniProt P16234); assay: Inhibition of PDGFRalpha at 100 nM by radiometric protein kinase assay
# Procedure, shortened: as §2
smiles,measurement,setting,value
CCn1cnc(-c2cc3nccc(Oc4ccc(NC(=O)CC(=O)Nc5cccc(F)c5)cc4F)c3s2)c1,IC50,[1],10 nM
same,IC50,[2],52 nM
same,IC50,[3],870 nM
CCn1cnc(-c2cc3nccc(Oc4ccc(NC(=O)CC(=O)NC5CCCCC5)cc4F)c3s2)c1,IC50,[1],10 nM
same,IC50,[2],52 nM
same,IC50,[3],590 nM
CN(C)CCn1cnc(C(=O)c2cc3nccc(Oc4ccc(NC(=O)CC(=O)Nc5ccccc5)cc4F)c3s2)c1,IC50,[2],20 nM
same,IC50,[3],190 nM
O=C(O)Cn1cnc(C(=O)c2cc3nccc(Oc4ccc(NC(=O)CC(=O)Nc5ccccc5)cc4F)c3s2)c1,IC50,[2],36 nM
same,IC50,[3],> 5000 nM
CCn1cnc(-c2cc3nccc(Oc4ccc(NC(=O)CC(=O)Nc5ccccc5F)cc4F)c3s2)c1,IC50,[2],32 nM
same,IC50,[3],35 nM
CCn1cnc(-c2cc3nccc(Oc4ccc(NC(=O)CC(=O)N(C)c5ccccc5)cc4F)c3s2)c1,IC50,[2],33 nM
same,Vd,[4],0.33 L/kg
same,half-life,[5],54.6 min
same,bioavailability,[6],60%
same,Cmax normalised,[7],0.29 µM/mg/kg
same,Tmax,[8],0.5 h
same,IC50,[3],31 nM
same,clearance,[9],8.67 mL/min/kg
CCn1cnc(-c2cc3nccc(Oc4ccc(NC(=O)CC(=O)Nc5ccc(F)cc5)cc4F)c3s2)c1,IC50,[2],24 nM
CCn1cnc(-c2cc3nccc(Oc4ccc(NC(=O)CC(=O)Nc5ccccc5O)cc4F)c3s2)c1,IC50,[2],26 nM
same,IC50,[3],600 nM
CCn1cnc(-c2cc3nccc(Oc4ccc(NC(=O)C5(C(=O)Nc6ccccc6F)CC5)cc4F)c3s2)c1,IC50,[2],38 nM
same,IC50,[3],120 nM
CN(C)[C@@H]1CCN(C(=O)c2cc3nccc(Oc4ccc(NC(=O)CC(=O)Nc5ccccc5)cc4F)c3s2)C1,IC50,[3],560 nM
CCn1cnc(-c2cc3nccc(Oc4ccc(NC(=O)CC(=O)Nc5ccccc5OC)cc4F)c3s2)c1,IC50,[3],44 nM
Cn1ccnc1C(=O)c1cc2nccc(Oc3ccc(NC(=O)CC(=O)Nc4ccccc4)cc3F)c2s1,IC50,[2],36 nM
same,IC50,[3],40 nM
O=C(CC(=O)Nc1ccc(Oc2ccnc3cc(C(=O)N4CCCC4)sc23)c(F)c1)Nc1ccccc1,IC50,[3],2000 nM
Cn1cnc(C(=O)c2cc3nccc(Oc4ccc(NC(=O)CC(=O)Nc5ccccc5)cc4F)c3s2)c1,IC50,[2],25 nM
same,IC50,[3],340 nM
CCn1cnc(C(=O)c2cc3nccc(Oc4ccc(NC(=O)CC(=O)Nc5ccccc5)cc4F)c3s2)c1,IC50,[2],19 nM
same,Vd,[4],0.82 L/kg
same,half-life,[5],156 min
same,bioavailability,[6],12%
same,Cmax normalised,[7],0.18 µM/mg/kg
same,Tmax,[8],5.7 h
same,IC50,[3],180 nM
same,clearance,[9],5.5 mL/min/kg
CCn1cnc(-c2cc3nccc(Oc4ccc(NC(=O)C5(C(=O)Nc6ccccc6)CC5)cc4F)c3s2)c1,inhibition,[10],95%
same,inhibition,[11],< 5%
same,inhibition,[12],< 5%
same,inhibition,[13],100%
same,inhibition,[14],< 5%
same,inhibition,[15],< 5%
same,inhibition,[16],96%
same,inhibition in vivo at 40 mg/kg,[17],70%
same,IC50,[2],24 nM
same,inhibition,[18],98%
same,inhibition,[19],< 5%
same,IC50,[20],220 nM
same,Vd,[4],2.2 L/kg
same,IC50,[21],1 nM
same,half-life,[5],186 min
same,bioavailability,[6],33%
same,inhibition,[22],99%
same,inhibition in vivo at 40 mg/kg,[23],101%
same,IC50,[24],40 nM
same,Cmax normalised,[7],0.1 µM/mg/kg
same,Tmax,[8],2 h
same,inhibition,[25],100%
same,IC50,[26],< 3 nM
same,IC50,[27],0.3 nM
same,IC50,[3],4 nM
same,inhibition,[28],93%
same,Activity,[29],Active
same,inhibition,[30],97%
same,clearance,[9],16.5 mL/min/kg
same,inhibition in vivo at 40 mg/kg,[31],54%
same,inhibition,[32],99%
CCn1cnc(-c2cc3nccc(Oc4ccc(NC(=O)CC(=O)Nc5ccccc5C(F)(F)F)cc4F)c3s2)c1,IC50,[2],91 nM
same,IC50,[3],150 nM
